Screening data: PubChem, The Scripps Research Institute Molecular Screening Center
TCR-CD3 inh – inhibitors of human TCR-CD3 interaction, primary screen, biochemical, fluorescence, TAMRA-labeled TCR probe. inhibition, % at 9.4 µM. hit rate 0.37% among 360,000; in the data active = inhibition above about 19%;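 note: recombinant mutant TCR 2C K166C tagged with TAMRA read by polarization; 0% = receptor in buffer alone and 100% = receptor with positive control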
SIAE inh – human SIAE inhibitors, primary screen, biochemical, fluorescence polarization, FP-Rh probe, 1536-well HTS. Sialate O-acetylesterase (Homo sapiens), Q9HAT2. SIAE FP-Rh probe binding. inhibition, % at 9.66 µM. hit rate 0.69% among 370,000;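 active = inhibition above a cutoff: mean of compounds within the control limits plus 3 SD of those, cut at about 17% in these data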;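 note: 0% = plate median of compound wells and 100% = probe without SIAE protein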
DAGLB inhibitor – DAGLB lipase inhibitors, primary screen, biochemical, fluorescence, HTS; Diacylglycerol lipase-beta (Homo sapiens), Q8NCG7; inhibition, % at 5.17 µM; hit rate 0.059% among 340,000; HEK293T DAGLB membrane lysate, EnzChek fluorogenic substrate; in the data active = inhibition above about 34%;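 note: 0% = enzyme with vehicle and 100% = wells lacking enzyme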
HTRA1 inh – HTRA1 serine protease inhibitors, primary screen, biochemical, fluorescence polarization, HTS; Q92743; recombinant HTRA1, FP-rhodamine activity-based probe; inhibition, % at 5.96 µM; hit rate 0.5% among 340,000; AID 504803, 2011; in the data active = inhibition above about 36%;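 note: 0% = enzyme with DMSO and 100% = wells lacking enzyme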
Target sequence (Q92743 whole entry, looked up): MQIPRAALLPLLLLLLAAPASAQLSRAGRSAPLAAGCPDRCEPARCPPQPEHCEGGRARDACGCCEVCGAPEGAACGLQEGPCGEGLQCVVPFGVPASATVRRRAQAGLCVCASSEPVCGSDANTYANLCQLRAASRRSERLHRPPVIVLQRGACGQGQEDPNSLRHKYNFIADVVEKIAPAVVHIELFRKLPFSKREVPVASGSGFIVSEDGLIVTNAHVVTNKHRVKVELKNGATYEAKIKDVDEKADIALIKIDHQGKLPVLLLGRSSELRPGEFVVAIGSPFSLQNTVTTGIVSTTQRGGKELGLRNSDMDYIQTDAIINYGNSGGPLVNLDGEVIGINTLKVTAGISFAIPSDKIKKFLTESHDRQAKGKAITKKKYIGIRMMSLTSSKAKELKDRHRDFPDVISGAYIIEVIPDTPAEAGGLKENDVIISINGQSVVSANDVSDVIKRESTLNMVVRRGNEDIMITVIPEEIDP
mABHD4 FP – ABHD4 inhibitors, primary screen, biochemical, fluorescence polarization, mouse. (Lyso)-N-acylphosphatidylethanolamine lipase (Mus musculus), Q8VD66. purified mABHD4, FP-Rh probe fluorescence polarization. inhibition, % at 8.92 µM. hit rate 0.54% among 370,000;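 active = inhibition exceeding the mean over every tested compound plus 3 SD, cut at about 30% in these data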;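 note: 0% = plate median of compound wells and 100% = S159A mutant with DMSO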
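Doses – 8.92 µM, single dose · Material – wild-type mouse ABHD4 protein · Replication – single well per compound (singlicate) · Measure – percent inhibition of probe binding, normalized to plate controls · Schedule – 45 min compound pre-incubation plus 60 min probe step, 25 °C · Detection – fluorescence polarization with parallel and perpendicular emission, 525/598 nm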
ABHD4 confirm – ABHD4 inhibitors, retest, confirmation, biochemical, fluorescence polarization, mouse. hit rate 55% among 1,800. inhibition, % at 8.92 µM. shares compounds with mABHD4 FP. purified mABHD4, FP-Rh probe fluorescence polarization. AID 720658, 2013;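 active = mean inhibition across replicates above the hit cutoff set in the primary screen, cut at about 30% in these data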;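 note: 0% = wild-type ABHD4 with DMSO and 100% = catalytically dead S159A mutant with DMSO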
SIAE inh conf – human SIAE inhibitors, retest, confirmation, biochemical, fluorescence polarization, FP-Rh probe, triplicate | SIAE FP-Rh activity-based probe | inhibition, % at 9.66 µM | shares compounds with SIAE inh | hit rate 13% among 2,300;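 active = mean inhibition of the replicates above the hit cutoff set in the primary screen, cut at about 17% in these data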;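 note: 0% = SIAE with DMSO and probe and 100% = probe without SIAE; inhibitors lower polarization as more probe stays unbound to SIAE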
Active calls of the source: *; . = no result given; + = active, no number. Sampled rows, rich in hits. Any-hit rate of the full collection: about 1.6%.

SMILES	TCR-CD3 inh	SIAE inh	DAGLB inhibitor	HTRA1 inh	mABHD4 FP	ABHD4 confirm	SIAE inh conf
O=C(CN1C(=O)/C(=C2/SC(=S)N(CCS(=O)(=O)O)C2=O)c2ccccc21)Nc1cccc(Br)c1	12	18*	2	-23	60*	70*	5
C[C@H]1CN(C(=O)OC(C)(C)C)CCN1c1ccc(Br)c(C#N)c1	4	5	.	.	0	.	.
Cc1c(/C=N/Nc2nc3ccccc3[nH]2)c2ccccc2n1C	-8	40*	2	34	41*	70*	20*
Oc1c(C(Nc2cccc(C(F)(F)F)c2)c2ccncc2)ccc2cccnc12 (stereo not drawn)	-5	0	5	25	11	.	.
O=[N+]([O-])c1cccc(C=Nc2cccc3ccccc23)c1O	8	9	6	24	25	.	.
C/C(=N/Nc1ccnc2cc(Cl)ccc12)c1ccc(N)cc1	-1	23*	4	12	30*	33*	13
CCOC1=CC2=C(C(=O)C(Cl)=CC2=O)[C@@H]2CN(S(=O)(=O)c3ccc(C)cc3)[C@@H](c3ccccc3)[C@H]12	15	23*	.	.	89*	101*	18*
O=C(OCc1cn(Cc2ccccc2F)nn1)N1CCCC1	.	3	.	.	4	.	.
CC(C)Oc1ccccc1/C=N/Nc1ccccc1[N+](=O)[O-]	-3	3	26	11	11	.	.
CC(=O)Oc1ccc2c(=O)c(Oc3ccccc3)coc2c1OC(C)=O	10	20*	8	28	37*	15	3
Cc1ccc(NC(=O)CN2C(=O)S/C(=C/c3ccc(O)c([N+](=O)[O-])c3)C2=O)cc1C	11	25*	27	10	51*	63*	4
COc1cc(/C=N/NC(=O)c2ccc(COc3cc(C)ccc3C(C)C)cc2)cc(OC)c1O	2	22*	-5	-9	-2	.	5
Cc1nc(C)c(-c2csc(Nc3ccc(N)cc3)n2)s1	-3	17	5	34	9	.	.
Nn1c(SCC(=O)NC2CCCCC2)nnc1-c1n[nH]c2c1CCC2	.	-1	.	.	-7	.	.
CC(C)C(=O)NNC(=O)c1c(O)c2ccccc2[nH]c1=O	5	5	0	2	3	.	.
CCCCCCCCN1CN2Cc3ccccc3C2CS1(=O)=O (stereo not drawn)	.	-3	.	.	-7	.	.
CC(Sc1nc(-c2ccccc2)c(-c2ccccc2)[nH]1)C(=O)NCC1CCCO1 (stereo not drawn)	-1	21*	-2	-6	4	.	-2
COc1ccc(OC)c(N/C(C)=C/C(=O)c2ccncc2)c1	5	21*	1	13	49*	1	3
CCOc1cc(N2CCOCC2)c(OCC)cc1NC(=O)CN1C(=O)NC2(CCCCC2C)C1=O (stereo not drawn)	-7	14	-1	6	8	.	.
CCOC(=O)c1c(C)oc2c1c(C=NCC1CCCO1)c(O)c1ccccc12 (stereo not drawn)	-7	8	-3	8	21	.	.
COc1ccc(CN2CN3Cc4ccc(C)cc4C3CS2(=O)=O)cc1 (stereo not drawn)	.	-3	.	.	-4	.	.
COc1cc(OC)cc(-c2sc3ccc(OC)cc3c2C#CC2(N)CCCCC2)c1	-1	-5	-12	-95	19	.	.
COC(=O)[C@]12C[C@H](CC(=O)NCCC(C)C)C(=O)N(CCC3=CCCCC3)C1=C[C@H](C(C)C)O[C@@H]2C1CC1	.	-2	.	.	3	.	.
CCCOc1ccc2c(c1)C(=NN=C(N)N)c1cc(OCCC)ccc1-2	6	18*	0	14	38*	51*	16
COc1cc(/C=N/NC(=S)NC2CC3CC2C2C=CCC32)ccc1O (stereo not drawn)	5	23*	2	-4	10	.	15
SMILES	TCR-CD3 inh	SIAE inh	DAGLB inhibitor	HTRA1 inh	mABHD4 FP	ABHD4 confirm	SIAE inh conf
COc1cccc(NC(=O)C2CCN(S(=O)(=O)c3ccc4[nH]c(=O)oc4c3)CC2)c1	-2	-7	0	2	42*	43*	.
CC(C)(C)c1ccc(OCCNCc2ccccc2)cc1	-2	-1	-2	2	13	.	.
O=C(N/N=C/c1c[nH]c2ccccc12)c1cccc(O)c1	-13	4	-4	2	-1	.	.
Cc1nn(-c2ccccc2)c(C)c1/C=N\N1CCN(Cc2ccccc2Cl)CC1	.	1	.	.	6	.	.
O=C(NCC1CCCCC1)c1cc2ccccc2cc1O	0	4	-3	-26	-1	.	.
Cc1ccc(-c2nc3ncccn3c2NC(=O)Nc2ccc(F)cc2)cc1	.	11	.	.	-6	.	.
N=C1S/C(=C\c2ccco2)C(=O)N1c1ccc2c(c1)OCO2	3	21*	9	17	34*	-1	0
CCCC(=O)NC(c1cccc([N+](=O)[O-])c1)c1ccc2cccnc2c1O (stereo not drawn)	1	9	13	22	17	.	.
Oc1ccc(Nc2ccc3ccccc3c2)cc1	6	20*	.	.	39*	56*	15
O=C(N/N=C\c1cn(-c2ccccc2)nc1-c1ccccc1)c1ccc(Br)o1	1	-75	-2	11	-22	.	.
CC(=O)OC12CCCN(C1)/C(=C/c1cccc(Cl)c1)C2 (stereo not drawn)	.	2	.	.	4	.	.
Cc1ccc(-c2nc(Nc3cccc(O)c3)c3ccccc3n2)cc1	-1	-30	-3	-106	-55	.	.
CC1=C([N+](=O)[O-])C(c2cccc(Br)c2)C2=C(N1)c1ccccc1C2=O (stereo not drawn)	6	28*	11	14	30*	35*	-2
COC(=O)c1ccc(=O)c2nc3/c(=C/O)c(O)cc(=O)c3[nH]c12	140*	47*	-1	61*	57*	59*	28*
Cc1[nH]c2ccccc2c1N=Nc1ccccc1C(=O)O	2	34*	7	31	56*	69*	10
COc1cccc(NC(=S)Nc2ccc(O)cc2)c1	6	17*	2	26	34*	20	5
COc1ccc2nc(C)cc(SCC(=O)N/N=C/c3cccc4ccccc34)c2c1	1	-6	1	-8	-3	.	.
